Assay results: the M2OR odorant receptor database

Columns and labels:
Conditions in all cases: stereoisomer not certain
UniProt Q8VGM2 = molecular target: T1, UniProt Q8VGM2
T1 sequence (whole entry): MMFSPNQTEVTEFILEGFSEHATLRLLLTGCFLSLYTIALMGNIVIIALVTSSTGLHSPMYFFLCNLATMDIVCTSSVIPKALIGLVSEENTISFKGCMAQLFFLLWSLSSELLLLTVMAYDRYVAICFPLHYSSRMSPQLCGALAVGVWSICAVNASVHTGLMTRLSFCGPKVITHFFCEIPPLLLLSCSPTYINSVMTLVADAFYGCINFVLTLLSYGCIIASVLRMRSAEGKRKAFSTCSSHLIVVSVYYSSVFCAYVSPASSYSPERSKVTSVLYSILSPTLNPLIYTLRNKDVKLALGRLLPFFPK
In short: (§1)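 Each receptor–molecule pair is labelled responsive or non-responsive (inactive) according to whether the original authors judged the measured signal statistically different from baseline. The data were taken from the main text and supplementary material of published papers and checked for typos and inconsistencies. Assay methods differed by source, with transient luciferase assays in mammalian cell lines being common.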

UniProt Q8VGP6 = molecular target: T2, UniProt Q8VGP6
T2 sequence (whole entry): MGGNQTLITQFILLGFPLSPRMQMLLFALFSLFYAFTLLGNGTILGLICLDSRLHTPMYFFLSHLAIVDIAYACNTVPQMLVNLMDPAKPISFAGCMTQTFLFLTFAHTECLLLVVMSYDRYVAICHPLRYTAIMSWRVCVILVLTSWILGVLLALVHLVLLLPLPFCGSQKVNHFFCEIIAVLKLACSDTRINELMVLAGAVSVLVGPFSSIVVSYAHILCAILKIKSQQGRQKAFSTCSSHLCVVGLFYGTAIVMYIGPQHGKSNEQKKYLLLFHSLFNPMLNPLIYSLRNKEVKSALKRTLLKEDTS
In short: as §1

UniProt Q8VGQ3 = molecular target: T3, UniProt Q8VGQ3
T3 sequence (whole entry): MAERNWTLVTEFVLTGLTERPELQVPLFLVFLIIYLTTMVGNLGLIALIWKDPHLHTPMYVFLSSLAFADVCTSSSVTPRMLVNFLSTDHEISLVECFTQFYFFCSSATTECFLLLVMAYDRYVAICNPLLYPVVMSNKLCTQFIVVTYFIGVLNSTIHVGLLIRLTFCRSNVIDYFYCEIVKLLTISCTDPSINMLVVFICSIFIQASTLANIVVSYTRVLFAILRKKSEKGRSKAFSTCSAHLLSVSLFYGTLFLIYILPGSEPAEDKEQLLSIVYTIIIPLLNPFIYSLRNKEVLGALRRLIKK
In short: as §1

UniProt Q8VGT4 = molecular target: T4, UniProt Q8VGT4
T4 sequence (whole entry): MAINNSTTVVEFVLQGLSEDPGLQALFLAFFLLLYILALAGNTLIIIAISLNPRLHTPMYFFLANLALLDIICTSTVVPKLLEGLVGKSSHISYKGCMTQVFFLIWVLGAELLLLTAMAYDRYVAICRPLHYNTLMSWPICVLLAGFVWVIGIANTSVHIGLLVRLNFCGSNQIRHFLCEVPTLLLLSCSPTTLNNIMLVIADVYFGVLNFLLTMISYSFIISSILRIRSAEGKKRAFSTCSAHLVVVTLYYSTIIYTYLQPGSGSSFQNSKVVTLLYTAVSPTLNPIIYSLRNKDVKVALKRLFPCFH
In short: as §1

UniProt Q8VGU3 = molecular target: T5, UniProt Q8VGU3
T5 sequence (whole entry): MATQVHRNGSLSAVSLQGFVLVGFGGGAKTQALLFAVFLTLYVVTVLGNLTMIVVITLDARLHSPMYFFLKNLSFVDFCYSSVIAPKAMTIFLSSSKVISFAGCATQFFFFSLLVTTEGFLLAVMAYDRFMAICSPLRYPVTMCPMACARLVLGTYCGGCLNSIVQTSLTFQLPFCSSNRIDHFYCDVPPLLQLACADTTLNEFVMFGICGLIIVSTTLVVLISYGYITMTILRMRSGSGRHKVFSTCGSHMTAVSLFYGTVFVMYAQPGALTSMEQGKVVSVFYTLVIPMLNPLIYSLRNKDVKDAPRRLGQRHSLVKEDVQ
In short: as §1

UniProt Q8VGV1 = molecular target: T6, UniProt Q8VGV1
T6 sequence (whole entry): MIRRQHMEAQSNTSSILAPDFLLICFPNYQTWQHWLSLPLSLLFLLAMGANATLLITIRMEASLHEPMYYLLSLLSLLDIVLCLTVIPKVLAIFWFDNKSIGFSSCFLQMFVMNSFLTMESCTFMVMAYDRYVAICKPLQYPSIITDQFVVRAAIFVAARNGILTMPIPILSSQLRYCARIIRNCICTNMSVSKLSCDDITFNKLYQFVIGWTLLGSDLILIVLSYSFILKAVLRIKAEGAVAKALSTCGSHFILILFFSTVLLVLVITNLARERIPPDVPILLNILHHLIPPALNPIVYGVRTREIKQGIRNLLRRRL
In short: as §1

UniProt Q8VGV7 = molecular target: T7, UniProt Q8VGV7
T7 sequence (whole entry): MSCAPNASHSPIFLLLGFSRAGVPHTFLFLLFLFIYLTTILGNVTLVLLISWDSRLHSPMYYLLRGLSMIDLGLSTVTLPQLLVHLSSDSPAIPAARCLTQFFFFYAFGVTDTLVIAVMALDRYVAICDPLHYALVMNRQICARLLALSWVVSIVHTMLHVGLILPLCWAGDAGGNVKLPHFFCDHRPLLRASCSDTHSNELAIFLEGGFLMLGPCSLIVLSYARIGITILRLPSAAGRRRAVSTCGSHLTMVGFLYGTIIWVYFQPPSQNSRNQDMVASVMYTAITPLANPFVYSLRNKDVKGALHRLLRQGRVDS
In short: as §1

UniProt Q8VGX3 = molecular target: T8, UniProt Q8VGX3
T8 sequence (whole entry): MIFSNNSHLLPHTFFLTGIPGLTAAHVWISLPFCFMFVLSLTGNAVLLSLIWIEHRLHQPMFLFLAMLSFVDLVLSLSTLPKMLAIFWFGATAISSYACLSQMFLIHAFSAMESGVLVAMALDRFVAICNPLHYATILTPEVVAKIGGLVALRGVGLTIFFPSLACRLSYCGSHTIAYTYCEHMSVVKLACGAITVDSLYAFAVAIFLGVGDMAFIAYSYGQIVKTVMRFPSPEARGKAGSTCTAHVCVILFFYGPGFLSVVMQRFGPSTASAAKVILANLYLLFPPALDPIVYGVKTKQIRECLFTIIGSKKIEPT
In short: as §1

UniProt Q8VGX5 = molecular target: T9, UniProt Q8VGX5
T9 sequence (whole entry): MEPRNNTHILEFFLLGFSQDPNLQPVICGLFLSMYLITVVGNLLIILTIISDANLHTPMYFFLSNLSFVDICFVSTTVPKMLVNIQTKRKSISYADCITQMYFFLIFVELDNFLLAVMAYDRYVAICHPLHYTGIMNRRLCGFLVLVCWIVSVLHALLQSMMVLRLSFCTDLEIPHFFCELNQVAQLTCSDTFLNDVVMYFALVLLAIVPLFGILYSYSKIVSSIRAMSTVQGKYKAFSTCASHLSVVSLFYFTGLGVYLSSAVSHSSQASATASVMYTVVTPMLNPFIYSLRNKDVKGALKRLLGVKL
In short: as §1

UniProt Q8VGW5 = molecular target: T10, UniProt Q8VGW5
T10 sequence (whole entry): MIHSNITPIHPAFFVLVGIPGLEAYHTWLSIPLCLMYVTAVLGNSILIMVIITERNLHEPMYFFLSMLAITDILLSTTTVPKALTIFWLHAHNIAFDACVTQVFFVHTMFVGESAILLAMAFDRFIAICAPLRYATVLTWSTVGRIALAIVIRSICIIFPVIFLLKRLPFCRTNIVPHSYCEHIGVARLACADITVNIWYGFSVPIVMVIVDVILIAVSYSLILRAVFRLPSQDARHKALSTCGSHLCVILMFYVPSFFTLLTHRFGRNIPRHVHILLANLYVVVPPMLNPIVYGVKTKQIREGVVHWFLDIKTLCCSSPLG
In short: as §1
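Also: active if original authors judged signal statistically different from baseline.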

SMILES	odorant receptor agonist call (UniProt Q8VGM2)	odorant receptor agonist call (UniProt Q8VGP6)	odorant receptor agonist call (UniProt Q8VGQ3)	odorant receptor agonist call (UniProt Q8VGT4)	odorant receptor agonist call (UniProt Q8VGU3)	odorant receptor agonist call (UniProt Q8VGV1)	odorant receptor agonist call (UniProt Q8VGV7)	odorant receptor agonist call (UniProt Q8VGX3)	odorant receptor agonist call (UniProt Q8VGX5)	odorant receptor agonist call (UniProt Q8VGW5)
CCCCCC=O	inactive	inactive	inactive	inactive	inactive	inactive	inactive	inactive	inactive	–
CC(C)=CCCC(C)=CCO	inactive	inactive	inactive	inactive	inactive	inactive	inactive	inactive	active	–
CCCCCCOC(C)=O	inactive	inactive	inactive	inactive	inactive	inactive	inactive	inactive	inactive	–
CCCCCCC(C)=O	inactive	inactive	inactive	inactive	inactive	inactive	inactive	inactive	inactive	–
CCCCCCCCS	inactive	inactive	inactive	inactive	inactive	inactive	inactive	inactive	inactive	–
CCCCCCO	inactive	inactive	inactive	inactive	inactive	inactive	inactive	inactive	inactive	inactive
CCCCCCCO	inactive	active	inactive	inactive	inactive	inactive	inactive	inactive	inactive	inactive
CCCCCCCCO	inactive	active	inactive	inactive	inactive	inactive	inactive	inactive	inactive	inactive
O=C(c1ccccc1)c1ccccc1	inactive	inactive	inactive	inactive	inactive	inactive	inactive	inactive	inactive	–
CCCCCCCCCO	inactive	active	inactive	inactive	inactive	inactive	inactive	inactive	inactive	inactive
CC12CCC(CC1=O)C2(C)C (stereo unspecified)	inactive	inactive	inactive	active	inactive	inactive	inactive	inactive	active	–
CC(=O)OCC=C(C)C	inactive	inactive	inactive	inactive	inactive	inactive	inactive	inactive	active	–
CC(=O)OCc1ccccc1	inactive	active	inactive	inactive	inactive	inactive	inactive	inactive	active	–
CCC(=O)C(=O)CC	inactive	inactive	inactive	inactive	inactive	inactive	inactive	inactive	inactive	–
CCCCC(=O)O	inactive	inactive	inactive	inactive	inactive	inactive	inactive	inactive	inactive	–
O=C1Cc2ccccc2O1	inactive	inactive	inactive	inactive	inactive	inactive	inactive	inactive	active	–
CCCCCCCC(C)=O	inactive	inactive	inactive	inactive	inactive	inactive	inactive	inactive	inactive	–
CCC(=O)O	inactive	inactive	inactive	inactive	inactive	inactive	inactive	inactive	inactive	–
CCCCCCCCCCO	inactive	active	inactive	inactive	inactive	inactive	inactive	inactive	inactive	–
CCOC(=O)C(C)C	inactive	inactive	inactive	inactive	inactive	inactive	inactive	inactive	inactive	–

SMILES	odorant receptor agonist call (UniProt Q8VGM2)	odorant receptor agonist call (UniProt Q8VGP6)	odorant receptor agonist call (UniProt Q8VGQ3)	odorant receptor agonist call (UniProt Q8VGT4)	odorant receptor agonist call (UniProt Q8VGU3)	odorant receptor agonist call (UniProt Q8VGV1)	odorant receptor agonist call (UniProt Q8VGV7)	odorant receptor agonist call (UniProt Q8VGX3)	odorant receptor agonist call (UniProt Q8VGX5)	odorant receptor agonist call (UniProt Q8VGW5)
CCCCCC(=O)CC	inactive	inactive	inactive	inactive	inactive	inactive	inactive	inactive	inactive	–
CCCCCC1=C(C)CCC1=O	inactive	inactive	inactive	inactive	inactive	inactive	inactive	inactive	active	–
CCCCCCCCCC(=O)[O-].[H+]	inactive	inactive	inactive	inactive	inactive	active	inactive	inactive	inactive	inactive
CCCCCCCCCS	inactive	active	inactive	inactive	inactive	inactive	inactive	inactive	inactive	–
CC(C)=CCCC(C)CCO (stereo unspecified)	inactive	inactive	inactive	inactive	inactive	inactive	inactive	inactive	inactive	–
CCCCCCCCC(=O)O	inactive	inactive	inactive	inactive	inactive	active	inactive	inactive	inactive	inactive
CCCCOC=O	inactive	inactive	inactive	inactive	inactive	inactive	inactive	inactive	inactive	–
CCCC(=O)C(C)=O	inactive	inactive	inactive	inactive	inactive	inactive	inactive	inactive	inactive	–
C=CCOC(=O)CCCCCC	inactive	inactive	inactive	inactive	inactive	inactive	inactive	inactive	inactive	–
c1ccccc1	inactive	inactive	inactive	inactive	inactive	inactive	inactive	inactive	inactive	–
CC(=O)Oc1ccccc1	inactive	inactive	inactive	inactive	inactive	inactive	inactive	inactive	active	–
COc1cc(C(=O)O)ccc1O	inactive	inactive	inactive	inactive	inactive	inactive	inactive	inactive	inactive	–
O=C(O)CCCCCCCCC(=O)O	–	–	–	–	inactive	–	inactive	inactive	inactive	–
CCCCC(C)=O	inactive	inactive	inactive	inactive	inactive	inactive	inactive	inactive	inactive	–
CCCCOC(=O)C(C)OC(=O)CCC (stereo unspecified)	inactive	inactive	inactive	inactive	–	inactive	–	–	inactive	–
CCc1occc(=O)c1O	–	–	–	–	inactive	–	inactive	inactive	active	–
CC(=O)OCc1ccc2c(c1)OCO2	–	–	–	–	inactive	–	inactive	inactive	inactive	–
C=C(C)C1CCC(C)C(=O)C1 (stereo unspecified)	inactive	inactive	active	inactive	inactive	inactive	inactive	inactive	active	–
CCCC(C)=O	inactive	inactive	inactive	inactive	–	inactive	–	–	inactive	inactive
CCc1ncc(C)nc1CC	–	–	–	–	inactive	–	inactive	inactive	inactive	–
